# What was measured:
# [1] = system: MT4; experiment: Cytotoxic concentration which reduces the cell viability of HIV-1 IIIB infected T4 lymphoblastoid MT-4 cells by 50%; format: functional; conditions: Homo sapiens
# Method in brief: (§1)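 Cytotoxicity was run in parallel, in the same experiment, on uninfected, compound-treated MT-4 or CEM-SS cells cultured 5 days. Viability was measured by MTT reduction to formazan (OD 540 nm). CC50 is the concentration reducing viability by 50%, calculated by median-effect analysis; means of duplicates.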
# [2] = system: MT4; experiment: Effective concentration required to achieve 50% inhibition of HIV-1 IIIB multiplication in hT4 lymphoblastoid MT-4 cells using MTT assay; format: functional, cell-based; conditions: Homo sapiens
# Method in brief: (§2)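 MT-4 cells infected with 50 TCID50 of HIV-1 IIIB; 30 min adsorption, free virus washed off, then cultured with a range of compound concentrations for 5 days. Protection from virus-induced cytopathogenicity was read by MTT reduction (OD 540 nm). EC50 taken from a median-effect plot of dose-effect data; means of duplicate experiments.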
# [3] = target: Human immunodeficiency virus type 1 reverse transcriptase (Human immunodeficiency virus 1) (UniProt Q72547); experiment: Cytotoxic concentration which reduces the cell viability of HIV-1 LAI infected T4 lymphoblastoid CEM-SS cells by 50%; format: functional, cell-based
# [4] = (§3) Cytotoxic concentration which reduces the cell viability of HIV-1 IIIB infected PBM (peripheral blood mononuclear) cells; format: functional; conditions: Homo sapiens
# [5] = Effective concentration required to achieve 50% inhibition of HIV-2 D194 multiplication in PBM (peripheral blood mononuclear) cells; format: functional, Homo sapiens
# [6] = Effective concentration required to achieve 50% inhibition of HIV-1 IIIB multiplication in PBM (peripheral blood mononuclear) cells; format: functional, Homo sapiens
# [7] = system: CEM-SS; experiment: Effective concentration required to achieve 50% inhibition of HIV-1 181C (nevirapine-resistant HIV-1) multiplication in CEM-SS cells.; format: functional, cell-based; conditions: Homo sapiens
# Method in brief: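 CEM-SS cells infected with 100 TCID50 of nevirapine-resistant HIV-1, 30 min adsorption, then washed to remove free virus. Cultured with a range of compound concentrations for 5 days. Virus production read as reverse transcriptase activity of virions released into culture supernatants. EC50 taken from a computer-generated median effect plot of dose-effect data; means of duplicate experiments.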
# [8] = system: MT4; experiment: as §3; format: functional, cell-based; conditions: Homo sapiens
# [9] = concentration of compound which reduces the cell viability by 50% against PBM (peripheral blood mononuclear) cells infected with HIV-1 IIIB cells.; format: functional; conditions: Homo sapiens
# [10] = system: MT4; experiment: Effective concentration. required to achieve 50% inhibition of HIV-1 IIIB multiplication in hT4 lymphoblastoid MT-4 cells using MTT assay; format: functional, cell-based; conditions: Homo sapiens; method in brief: as §2
# [11] = Effective conc. required to achieve 50% inhibition of HIV-2 D194 multiplication in PBM (peripheral blood mononuclear) cells; format: functional, Homo sapiens
# [12] = target: Human immunodeficiency virus type 1 reverse transcriptase (Human immunodeficiency virus 1) (UniProt Q72547); experiment: Cytotoxic conc. which reduces the cell viability of HIV-1 LAI infected T4 lymphoblastoid CEM-SS cells by 50%; format: functional, cell-based
# [13] = Effective conc. required to achieve 50% inhibition of HIV-1 IIIB multiplication in PBM (peripheral blood mononuclear) cells; format: functional, Homo sapiens
# [14] = system: MT4; experiment: Cytotoxic conc. which reduces the cell viability of […] T4 lymphoblastoid MT-4 cells by 50%; format: functional; conditions: Homo sapiens; method in brief: as §1
# [15] = system: MT4; experiment: Cytotoxic concentration. which reduces the cell viability of […] T4 lymphoblastoid MT-4 cells by 50%; format: functional; conditions: Homo sapiens; method in brief: as §1
# [16] = Effective concentration. required to achieve 50% inhibition of HIV-2 D194 multiplication in PBM (peripheral blood mononuclear) cells; format: functional, Homo sapiens
Compound,CC50 [1],EC50 [2],CC50 [3],CC50 [4],EC50 [5],EC50 [6],other results
[N-]=[N+]=NC1CC(n2cc(CCC(=O)NCCCCCCCCCCN)c(=O)[nH]c2=O)OC1CO (configuration not stated),60 µM,> 100 µM,38 µM,77 µM,68 µM,75 µM,–
CCc1c(Sc2cc(C)cc(C)c2)n(CCCCC(=O)OC)c(=O)[nH]c1=O,> 10 µM,0.33 µM,> 33 µM,> 33 µM,> 33 µM,0.18 µM,EC50 [7]: > 33 µM
NCCCCCCCCCCCCNc1ccn(C2CCC(CO)O2)c(=O)n1 (configuration not stated),> 100 µM,100 µM,48 µM,61 µM,4.7 µM,2.9 µM,–
CCc1c(C)nc(O)c(NC(=O)CCCCCCCCC(=O)O)c1Cc1cc(C)cc(C)c1,–,–,> 10 µM,–,–,–,–
CCc1c(Sc2cc(C)cc(C)c2)n(CCCCC(=O)NCCCCCCCCCCCCNc2ccn(C3CCC(CO)O3)c(=O)n2)c(=O)[nH]c1=O (configuration not stated),> 10 µM,6.2 µM,> 25 µM,> 10 µM,–,0.46 µM,EC50 [7]: 0.53 µM
COC(=O)CCCNC(=O)CCc1cn(C2CC(N=[N+]=[N-])C(CO)O2)c(=O)[nH]c1=O (configuration not stated),75 µM,> 100 µM,> 100 µM,> 100 µM,> 100 µM,> 100 µM,–
CCc1c(Sc2cc(C)cc(C)c2)n(CCCCC(=O)NCCCCCCCCCCNC(=O)CCn2c(=O)c(C)cn(C3CC(N=[N+]=[N-])C(CO)O3)c2=O)c(=O)[nH]c1=O (configuration not stated),> 10 µM,> 10 µM,> 25 µM,> 25 µM,> 25 µM,5.5 µM,EC50 [7]: 23 µM
CCc1c(Sc2cc(C)cc(C)c2)n(CCCCC(=O)NCCCCCCCCCCNC(=O)CCc2cn(C3CC(N=[N+]=[N-])C(CO)O3)c(=O)[nH]c2=O)c(=O)[nH]c1=O (configuration not stated),10 µM,–,> 25 µM,–,> 25 µM,5.1 µM,EC50 [8]: > 10 µM; CC50 [9]: > 25 µM; EC50 [7]: > 25 µM
CCc1c(C)nc(O)c(NC(=O)CCCCCCCCCNC(=O)OC(C)(C)C)c1Cc1cc(C)cc(C)c1,–,–,> 10 µM,–,–,–,–
CCOC(=O)CCn1c(=O)c(C)cn(C2CC(N=[N+]=[N-])C(CO)O2)c1=O (configuration not stated),> 100 µM,4.3 µM,> 100 µM,> 100 µM,8 µM,2.1 µM,–
[N-]=[N+]=NC1CC(n2cc(CCC(=O)NCCCCN)c(=O)[nH]c2=O)OC1CO (configuration not stated),> 100 µM,–,> 100 µM,> 100 µM,> 100 µM,> 100 µM,EC50 [10]: > 100 µM
Cc1cn([C@H]2C[C@H](N=[N+]=[N-])[C@@H](CO)O2)c(=O)[nH]c1=O [ZIDOVUDINE],–,0.02 µM,–,75 µM,–,–,EC50 [11]: 0.006 µM; CC50 [12]: > 100 µM; EC50 [13]: 0.001 µM; CC50 [14]: > 100 µM
CCc1c(C)nc(O)c(NC(=O)CCCC(=O)OC)c1Cc1cc(C)cc(C)c1,–,–,> 100 µM,–,–,–,–
CCc1c(C)nc(O)c(NC(=O)CNC(=O)CNC(=O)OC(C)(C)C)c1Cc1cc(C)cc(C)c1,–,–,> 100 µM,–,–,–,–
CCc1c(C)nc(O)c(NC(=O)CCCC(=O)O)c1Cc1cc(C)cc(C)c1,–,–,28 µM,–,–,–,–
CCc1c(Sc2cc(C)cc(C)c2)n(CCCCC(=O)NCCCCNC(=O)CCc2cn(C3CC(N=[N+]=[N-])C(CO)O3)c(=O)[nH]c2=O)c(=O)[nH]c1=O (configuration not stated),> 10 µM,> 10 µM,> 55 µM,> 50 µM,> 50 µM,4.3 µM,EC50 [7]: > 50 µM
CCc1c(C)nc(O)c(NC(=O)CCCCCCCCC(=O)OC)c1Cc1cc(C)cc(C)c1,–,–,> 10 µM,–,–,–,–
CCc1c(C)nc(O)c(NC(=O)CCCCCCCCCN)c1Cc1cc(C)cc(C)c1,–,–,> 66 µM,–,–,–,–
CCc1c(C)nc(O)c(NC(=O)CNC(=O)CN)c1Cc1cc(C)cc(C)c1,–,–,> 100 µM,–,–,–,–
Cc1cn(C2CC(N=[N+]=[N-])C(CO)O2)c(=O)n(CCC(=O)NCCCCCCCCCCN)c1=O (configuration not stated),> 100 µM,> 100 µM,60 µM,80 µM,> 100 µM,40 µM,–
CCc1c(C)nc(O)c(N)c1Cc1cc(C)cc(C)c1,–,–,> 10 µM,–,–,–,–
Nc1ccn([C@H]2CC[C@@H](CO)O2)c(=O)n1 [ZALCITABINE],–,2.4 µM,–,10 µM,–,–,EC50 [11]: 0.07 µM; CC50 [12]: 34 µM; EC50 [13]: 0.016 µM; CC50 [14]: > 100 µM
COC(=O)CCc1cn(C2CC(N=[N+]=[N-])C(CO)O2)c(=O)[nH]c1=O (configuration not stated),–,> 100 µM,> 100 µM,> 100 µM,–,> 100 µM,CC50 [15]: > 100 µM; EC50 [16]: > 100 µM

# Reference: ChEMBL document CHEMBL1133178, “Synthesis and evaluation of "AZT-HEPT", "AZT-pyridinone", and "ddC-HEPT" conjugates as inhibitors of HIV reverse transcriptase” (J Med Chem, 2000)
